Active and inactive are the calls of the source.
What was measured:
Mus musculus [1] = assay: Neurotoxicity in Kunming mouse assessed as minimum motor impairment at 100 mg/kg, ip after 4 hrs by rotarod test; type: toxicity, organism-based; parameters: dose 100 mg/kg, route intraperitoneal; conditions: in vivo
Procedure, shortened: (§1)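 Rotorod neurotoxicity in male Kunming mice (20 ± 2.0 g) given ip doses of 30, 100 or 300 mg/kg as a suspension in 0.5% methylcellulose, one to four mice per dose. Motor impairment was examined at 0.5 h and 4.0 h after injection. Reported as number of animals showing toxicity/number tested.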

Rattus norvegicus [2] = assay: Anticonvulsant activity in Kunming rat assessed as protection against maximal electroshock-induced seizures at 30 mg/kg, po after 4 hrs; type: functional
Procedure, shortened: (§2)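 Male Kunming rats (250 ± 5.0 g) were dosed orally at 30 mg/kg, four rats per compound. Seizures were induced by a 150-mA corneal current for 0.2 s at 0.25, 0.5, 1, 2 and 4 h after dosing. Readout was the number of rats out of four protected against hindlimb tonic extension.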

Mus musculus [3] = assay: Neurotoxicity in Kunming mouse assessed as minimum motor impairment at 300 mg/kg, ip after 0.5 hrs by rotarod test; type: toxicity, organism-based; parameters: dose 300 mg/kg, route intraperitoneal; conditions: in vivo; procedure, shortened: as §1
Mus musculus [4] = assay: Neurotoxicity in Kunming mouse assessed as minimum motor impairment at 30 mg/kg, ip after 4 hrs by rotarod test; type: toxicity, organism-based; parameters: dose 30 mg/kg, route intraperitoneal; conditions: in vivo; procedure, shortened: as §1
Mus musculus [5] = assay: Anticonvulsant activity in Kunming mouse assessed as protection against subcutaneous pentylenetetrazole-induced seizures at 100 mg/kg, ip after 4 hrs; type: functional, organism-based; parameters: dose 100 mg/kg
Procedure, shortened: (§3)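 Male Kunming mice (20 ± 2.0 g) received the compound ip as a suspension in 0.5% methylcellulose at 30, 100 or 300 mg/kg, one to four mice per dose. Pentylenetetrazole in 0.9% saline was given sc at 0.5 h and 4.0 h after dosing. Protection meant no threshold seizure (one clonic spasm episode of at least 5 s). Scored as protected/tested.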

Mus musculus [6] = assay: Anticonvulsant activity in Kunming mouse assessed as protection against subcutaneous pentylenetetrazole-induced seizures at 30 mg/kg, ip after 0.5 hrs; type: functional, organism-based; parameters: dose 30 mg/kg; procedure, shortened: as §3
Rattus norvegicus [7] = assay: Neurotoxicity in Kunming rat assessed as minimum motor impairment at 30 mg/kg, po after 2 hrs by rotarod test; type: functional, organism-based; parameters: dose 30 mg/kg
Procedure, shortened: (§4)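 Rotorod neurotoxicity in male Kunming rats (250 ± 5.0 g) given 30 mg/kg po, four rats per compound. Motor impairment was assessed at 0.25, 0.5, 1, 2 and 4 h after oral administration.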

Rattus norvegicus [8] = assay: Neurotoxicity in Kunming rat assessed as minimum motor impairment at 30 mg/kg, po after 0.25 hrs by rotarod test; type: toxicity, organism-based; parameters: dose 30 mg/kg, route oral; conditions: in vivo; procedure, shortened: as §4
Rattus norvegicus [9] = assay: Anticonvulsant activity in Kunming rat assessed as protection against maximal electroshock-induced seizures at 30 mg/kg, po after 1 hr; type: functional; procedure, shortened: as §2
Mus musculus [10] = assay: Anticonvulsant activity in Kunming mouse assessed as protection against subcutaneous pentylenetetrazole-induced seizures at 30 mg/kg, ip after 4 hrs; type: functional, organism-based; parameters: dose 30 mg/kg; procedure, shortened: as §3
Rattus norvegicus [11] = assay: Anticonvulsant activity in Kunming rat assessed as protection against maximal electroshock-induced seizures at 30 mg/kg, po after 0.25 hrs; type: functional; procedure, shortened: as §2
Rattus norvegicus [12] = assay: Anticonvulsant activity in Kunming rat assessed as protection against maximal electroshock-induced seizures at 30 mg/kg, po after 0.5 hrs; type: functional; procedure, shortened: as §2
Rattus norvegicus [13] = assay: Neurotoxicity in Kunming rat assessed as minimum motor impairment at 30 mg/kg, po after 0.5 hrs by rotarod test; type: functional, organism-based; parameters: dose 30 mg/kg; procedure, shortened: as §4
Mus musculus [14] = assay: Neurotoxicity in Kunming mouse assessed as minimum motor impairment at 100 mg/kg, ip after 0.5 hrs by rotarod test; type: toxicity, organism-based; parameters: dose 100 mg/kg, route intraperitoneal; conditions: in vivo; procedure, shortened: as §1
Mus musculus [15] = assay: Neurotoxicity in Kunming mouse assessed as minimum motor impairment at 30 mg/kg, ip after 0.5 hrs by rotarod test; type: toxicity, organism-based; parameters: dose 30 mg/kg, route intraperitoneal; conditions: in vivo; procedure, shortened: as §1
Rattus norvegicus [16] = assay: Anticonvulsant activity in Kunming rat assessed as protection against maximal electroshock-induced seizures at 30 mg/kg, po after 2 hrs; type: functional; procedure, shortened: as §2
Rattus norvegicus [17] = assay: Neurotoxicity in Kunming rat assessed as minimum motor impairment at 30 mg/kg, po after 1 hr by rotarod test; type: functional, organism-based; parameters: dose 30 mg/kg; procedure, shortened: as §4
Mus musculus [18] = assay: Anticonvulsant activity in Kunming mouse assessed as protection against maximal electroshock-induced seizures at 30 mg/kg, ip after 0.5 hrs; type: functional, organism-based; parameters: dose 30 mg/kg
Rattus norvegicus [19] = assay: Neurotoxicity in Kunming rat assessed as minimum motor impairment at 30 mg/kg, po after 4 hrs by rotarod test; type: functional, organism-based; parameters: dose 30 mg/kg; procedure, shortened: as §4
Mus musculus [20] = assay: Neurotoxicity in Kunming mouse assessed as minimum motor impairment at 300 mg/kg, ip after 4 hrs by rotarod test; type: toxicity, organism-based; parameters: dose 300 mg/kg, route intraperitoneal; conditions: in vivo; procedure, shortened: as §1
Mus musculus [21] = assay: Anticonvulsant activity in Kunming mouse assessed as protection against subcutaneous pentylenetetrazole-induced seizures at 300 mg/kg, ip after 0.5 hrs; type: functional, organism-based; parameters: dose 300 mg/kg; procedure, shortened: as §3
Rattus norvegicus [22] = assay: Anticonvulsant activity in Kunming rat assessed as protection against subcutaneous pentylenetetrazole-induced seizures at 30 mg/kg, po after 1 hr; type: functional
Mus musculus [23] = assay: Anticonvulsant activity in Kunming mouse assessed as protection against subcutaneous pentylenetetrazole-induced seizures at 100 mg/kg, ip after 0.5 hrs; type: functional, organism-based; parameters: dose 100 mg/kg; procedure, shortened: as §3
Mus musculus [24] = assay: Anticonvulsant activity in Kunming mouse assessed as protection against maximal electroshock-induced seizures at 300 mg/kg, ip after 4 hrs; type: functional, organism-based; parameters: dose 300 mg/kg
Mus musculus [25] = assay: Anticonvulsant activity in Kunming mouse assessed as protection against maximal electroshock-induced seizures at 100 mg/kg, ip after 4 hrs; type: functional, organism-based; parameters: dose 100 mg/kg
Mus musculus [26] = assay: Anticonvulsant activity in Kunming mouse assessed as protection against subcutaneous pentylenetetrazole-induced seizures at 300 mg/kg, ip after 4 hrs; type: functional, organism-based; parameters: dose 300 mg/kg; procedure, shortened: as §3
Mus musculus [27] = assay: Protective index, ratio of TD50 for neurotoxicity in ip dosed Kunming mouse to ED50 for Kunming mouse by sPTZ test; type: functional
Mus musculus [28] = assay: Anticonvulsant activity in ip dosed Kunming mouse assessed as time peak effect; type: functional
Mus musculus [29] = assay: Anticonvulsant activity in ip dosed Kunming mouse assessed as protection against subcutaneous pentylenetetrazole-induced seizures; type: functional
Procedure, shortened: (§5)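 Quantitative phase-II study in groups of 10 male Kunming mice. A range of ip doses in 0.5% carboxymethyl cellulose-0.9% saline (0.1 ml) was given until at least three points fell within 10–90% seizure protection (MES or scPTZ) or minimal neurotoxicity. Rotorod toxicity was read 30 min after dosing.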

[30] = Neurotoxicity in ip dosed Kunming mouse assessed as minimum motor impairment by rotarod test; type: toxicity, organism-based; conditions: in vivo; procedure, shortened: as §5
Mus musculus [31] = assay: Protective index, ratio of TD50 for neurotoxicity in ip dosed Kunming mouse to ED50 for Kunming mouse by MES test; type: functional
Mus musculus [32] = assay: Anticonvulsant activity in ip dosed Kunming mouse assessed as protection against maximal electroshock-induced seizures; type: functional; procedure, shortened: as §5
Mus musculus [33] = assay: Anticonvulsant activity in Kunming mouse assessed as protection against maximal electroshock-induced seizures at 100 mg/kg, ip after 0.5 hrs; type: functional, organism-based; parameters: dose 100 mg/kg
Mus musculus [34] = assay: Anticonvulsant activity in Kunming mouse assessed as protection against maximal electroshock-induced seizures at 30 mg/kg, ip after 4 hrs; type: functional, organism-based; parameters: dose 30 mg/kg
Rattus norvegicus [35] = assay: Anticonvulsant activity in Kunming rat assessed as protection against subcutaneous pentylenetetrazole-induced seizures at 30 mg/kg, po after 0.5 hrs; type: functional

SMILES	Activity (Mus musculus [1])	Activity (Rattus norvegicus [2])	Activity (Mus musculus [3])	Activity (Mus musculus [4])	Activity (Mus musculus [5])	Activity (Mus musculus [6])	Activity (Rattus norvegicus [7])	Activity (Rattus norvegicus [8])	Activity (Rattus norvegicus [9])	Activity (Mus musculus [10])	Activity (Rattus norvegicus [11])	Activity (Rattus norvegicus [12])	Activity (Rattus norvegicus [13])	Activity (Mus musculus [14])	Activity (Mus musculus [15])	Activity (Rattus norvegicus [16])	Activity (Rattus norvegicus [17])	Activity (Mus musculus [18])	Activity (Rattus norvegicus [19])	Activity (Mus musculus [20])	also measured
CCCCC1CC12NC(=O)N(C)C2=O (stereo not drawn)	Non-toxic	inactive	Non-toxic	Non-toxic	inactive	Active	Not toxic	Non-toxic	50%	inactive	25%	inactive	Not toxic	Non-toxic	Non-toxic	inactive	Not toxic	Active	Not toxic	Non-toxic	–
CN1C(=O)NC2(CC2c2ccc(F)cc2)C1=O (stereo not drawn)	Non-toxic	inactive	Non-toxic	Non-toxic	–	Active	Not toxic	Non-toxic	inactive	inactive	inactive	25%	Not toxic	Non-toxic	Non-toxic	25%	Not toxic	Active	Not toxic	Non-toxic	Activity (Mus musculus [21]): Active; Activity (Rattus norvegicus [22]): 25%; Activity (Mus musculus [23]): Active; Activity (Mus musculus [24]): Active; Activity (Mus musculus [25]): Active
CN1C(=O)NC2(CC2c2ccccc2)C1=O (stereo not drawn)	Non-toxic	inactive	Toxic	Non-toxic	inactive	inactive	Not toxic	Non-toxic	inactive	inactive	inactive	25%	Not toxic	Non-toxic	Non-toxic	inactive	Not toxic	Active	Not toxic	–	Activity (Mus musculus [21]): inactive; Activity (Mus musculus [23]): inactive; Activity (Mus musculus [26]): inactive
CN1C(=O)NC2(CC2c2ccc(S(C)(=O)=O)cc2)C1=O (stereo not drawn)	Non-toxic	75%	–	Non-toxic	–	Active	Not toxic	Non-toxic	50%	inactive	inactive	50%	Not toxic	Non-toxic	Non-toxic	75%	Not toxic	Active	Not toxic	Non-toxic	Activity (Mus musculus [21]): Active; PI (Mus musculus [27]): 0.73; Activity (Rattus norvegicus [22]): 25%; Activity (Mus musculus [23]): Active; Time (Mus musculus [28]): 0.5 h; ED50 (Mus musculus [29]): 427 mg/kg; TD50 [30]: 310 mg/kg; PI (Mus musculus [31]): 24.8; Activity (Mus musculus [24]): Active; ED50 (Mus musculus [32]): 12.5 mg/kg; Activity (Mus musculus [25]): Active
O=C1NC(=O)C(c2ccccc2)(c2ccccc2)N1 [PHENYTOIN]	–	–	–	–	–	–	–	–	–	–	–	Active	–	–	–	–	–	–	–	–	Time (Mus musculus [28]): 2 h; ED50 (Mus musculus [29]): > 300 mg/kg
COc1cccc(C2CC23NC(=O)N(C)C3=O)c1OC (stereo not drawn)	Non-toxic	–	Toxic	Non-toxic	inactive	inactive	Not toxic	Non-toxic	–	inactive	–	–	Not toxic	Non-toxic	Non-toxic	–	Not toxic	Active	Not toxic	Non-toxic	Activity (Mus musculus [33]): Active; Activity (Mus musculus [34]): inactive; Activity (Rattus norvegicus [22]): inactive; Activity (Mus musculus [24]): Active; Activity (Rattus norvegicus [35]): 25%

From ChEMBL document CHEMBL1240414, “Synthesis and anticonvulsant activity of new 6-methyl-1-substituted-4,6-diazaspiro[2.4]heptane-5,7-diones” (Eur J Med Chem, 2010)
